Assays:
[1] = target: Leukotriene B4 receptor 1 (Homo sapiens, UniProt Q15722); assay: Inhibition of [3H]- LTB4 binding on human whole cells
Method in brief: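 Intact DMSO-differentiated (1.3%, 3-4 days) human U-937 cells, or isolated human peripheral blood PMNs, 10⁶ cells, incubated in HBSS with 0.1% ovalbumin, 0.2 nM [³H]LTB₄ and compound (0.1 nM-10 μM, 5-8 concentrations in duplicate) for 20 min at 0 °C. Nonspecific binding measured with 1 μM unlabeled LTB₄. Filtration, scintillation counting. Ki from IC50 by Cheng-Prusoff; mean of ≥2 assays.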

[2] = Agonist-induced calcium mobilization using human polymorphonuclear leukocytes; set-up: concentration or dose not given beside the values

Leukotriene B4 receptor 1, sequence (Q15722 whole entry): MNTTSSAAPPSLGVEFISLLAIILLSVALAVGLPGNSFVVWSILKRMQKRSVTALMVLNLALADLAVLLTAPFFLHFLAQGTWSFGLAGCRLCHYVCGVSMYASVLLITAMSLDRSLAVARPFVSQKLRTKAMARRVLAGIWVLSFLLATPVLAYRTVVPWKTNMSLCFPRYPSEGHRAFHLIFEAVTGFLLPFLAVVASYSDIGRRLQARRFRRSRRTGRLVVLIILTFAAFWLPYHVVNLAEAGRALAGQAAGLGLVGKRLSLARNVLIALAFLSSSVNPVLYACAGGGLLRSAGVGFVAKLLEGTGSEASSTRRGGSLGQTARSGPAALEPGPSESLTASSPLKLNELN

SMILES | Ki [1] [nM] | Agonist activity % [2] [%]
CCCCCCCCC(O)c1ccc2ccc(CCCCCC(=O)O)nc2c1 (centres undefined) | 2800 | 58
CCCCCCCCC(O)c1ccc2ccc(CSc3cccc(C(=O)[O-])c3)cc2c1.[Li+] (centres undefined) | 9000 | 23
CCCCCCCCC(O)c1ccc2ccc(CC(O)CCCC(=O)O)nc2c1 (centres undefined) | 900 | 63
CCCCC/C=C\C[C@H](O)/C=C/c1cccc(C[C@H](O)CCCCO)n1 | 700 | 100
CCCCCCCCC(O)/C=C/c1cccc(CC(O)c2cccc(C(=O)[O-])c2)n1.[Li+] (centres undefined) | – | 86
CCCCCCCCC(O)c1ccc2ccc(/C=C/CCCC(=O)O)nc2c1 (centres undefined) | 1400 | 45
CCCCOc1cccc(C(O)CCc2cccc(CC(O)c3cccc(C(=O)[O-])c3)n2)c1.[Li+] (centres undefined) | 1000 | 4

Further compounds by falling Ki [1], results first:

Ki [1] [nM] | SMILES | Agonist activity % [2] [%]
600 | CCCCCCCCC(O)c1ccc2ccc(CSc3cccc(C(=O)O)c3)nc2c1 (centres undefined) | 85
500 | CCCCCCCCC(O)c1ccc2ccc(C[S+]([O-])c3cccc(C(=O)[O-])c3)cc2c1.[Li+] (centres undefined) | 56
140 | CCCCCCCCC(O)c1ccc2ccc(C[S+]([O-])c3cccc(C(=O)O)c3)nc2c1 (centres undefined) | 98
100 | CCCCCCCCC(O)c1ccc2ccc(CCc3cccc(C(=O)[O-])c3)nc2c1.[Li+] (centres undefined) | 66
60 | CCCCCCCCC(O)CCc1cccc(CC(O)c2cccc(C(=O)[O-])c2)n1.[Li+] (centres undefined) | 84
50 | CCCCCCCC[C@@H](O)c1ccc2ccc(CCc3cccc(C(=O)[O-])c3)nc2c1.[Li+] | 56
10 | CCCCCCCCC(O)c1ccc2ccc(CC(O)c3cccc(C(=O)[O-])c3)nc2c1.[Li+] (centres undefined) | 74
3 | CCCCOc1cccc(C(O)/C=C/c2cccc(CC(O)c3cccc(C(=O)[O-])c3)n2)c1.[Li+] (centres undefined) | 56

From ChEMBL document CHEMBL1126874, “Synthesis of structural analogs of leukotriene B4 and their receptor binding activity” (J Med Chem, 1993)
